Activity calls are given as the source filed them. The rule behind the calls is not given here.
Tests used:
Hepatocyte [1] = test: Induction of CYP3A4 mRNA expression in human hepatocytes at 0.01 to 1 uM after 3 days by qRT-PCR analysis; assay type: ADME, cell-based; details: 72 h
In short: (§1)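 Plateable human hepatocytes exposed to 0.01, 0.1 and 1.0 μM. CYP1A2, CYP2B6 and CYP3A4 induction read as both mRNA expression and enzyme activity.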

Rattus norvegicus = test: Increase in acetylcholine level in Wistar rat ventral hippocampus at 1 mg/kg, po in presence of 1 mg/kg of donepezil and memantine administered sc 30 mins post compound treatment measured after 4 hrs by LC-MS/MS based microdialysis method relative to control; assay type: functional
In short: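 Male Wistar rats (240−300 g) fitted under isoflurane with a ventral hippocampal guide cannula (AP −5.2, ML +5.0, DV −3.8 mm from bregma). Probe (4 mm membrane) inserted 16 h before study. Perfusion with aCSF pH 7.2 at 1.5 μL/min, 2 h stabilization, five basal 20-min samples. Test agent given p.o.; donepezil and memantine (1 mg/kg s.c. each) given 30 min later in combination arms. Dialysates collected 6 h (4 h for combination), acetylcholine measured by LC-MS/MS, expressed as % of mean basal.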

[2] = Apparent volume of distribution in Wistar rat at 10 mg/kg, iv by LC-MS/MS analysis; assay type: ADME, organism-based; details: in vivo, read-out: Vz
Cytochrome P450 1A2 [3] = target: T1, Cytochrome P450 1A2 (Homo sapiens, UniProt P05177); test: Inhibition of CYP1A2 in human liver microsomes in presence of NADPH by LC-MS/MS analysis; assay type: ADME
T1 sequence (P05177 whole entry, canonical isoform): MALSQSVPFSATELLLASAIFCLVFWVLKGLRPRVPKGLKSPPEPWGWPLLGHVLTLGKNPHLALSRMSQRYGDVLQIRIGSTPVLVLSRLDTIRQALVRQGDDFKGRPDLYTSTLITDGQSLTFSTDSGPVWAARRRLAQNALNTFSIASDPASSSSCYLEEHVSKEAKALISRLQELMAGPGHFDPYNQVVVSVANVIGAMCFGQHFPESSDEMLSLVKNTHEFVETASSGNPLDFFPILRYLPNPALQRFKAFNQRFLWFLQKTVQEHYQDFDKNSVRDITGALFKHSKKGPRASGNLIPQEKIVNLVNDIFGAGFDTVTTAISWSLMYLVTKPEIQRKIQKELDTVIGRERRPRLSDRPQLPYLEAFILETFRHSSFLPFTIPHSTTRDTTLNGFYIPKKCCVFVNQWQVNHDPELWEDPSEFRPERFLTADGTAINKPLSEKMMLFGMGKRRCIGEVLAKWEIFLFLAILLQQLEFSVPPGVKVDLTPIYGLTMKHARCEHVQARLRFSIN
In short: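 Pooled human liver microsomes. IC50 determined from isoform-specific marker activities for CYP1A2, 2A6, 2B6, 2C8, 2C9, 2C19 (mephenytoin hydroxylation) and 2E1.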

Cytochrome P450 2B6 = Cytochrome P450 2B6 (Homo sapiens, UniProt P20813); test: Induction of CYP2B6 activity in human hepatocytes at 0.01 to 1 uM preincubated for 3 days followed by substrate addition measured after 30 mins; assay type: ADME, cell-based; details: 0.5 h; in short: as §1
Cytochrome P450 2B6, sequence (P20813 whole entry): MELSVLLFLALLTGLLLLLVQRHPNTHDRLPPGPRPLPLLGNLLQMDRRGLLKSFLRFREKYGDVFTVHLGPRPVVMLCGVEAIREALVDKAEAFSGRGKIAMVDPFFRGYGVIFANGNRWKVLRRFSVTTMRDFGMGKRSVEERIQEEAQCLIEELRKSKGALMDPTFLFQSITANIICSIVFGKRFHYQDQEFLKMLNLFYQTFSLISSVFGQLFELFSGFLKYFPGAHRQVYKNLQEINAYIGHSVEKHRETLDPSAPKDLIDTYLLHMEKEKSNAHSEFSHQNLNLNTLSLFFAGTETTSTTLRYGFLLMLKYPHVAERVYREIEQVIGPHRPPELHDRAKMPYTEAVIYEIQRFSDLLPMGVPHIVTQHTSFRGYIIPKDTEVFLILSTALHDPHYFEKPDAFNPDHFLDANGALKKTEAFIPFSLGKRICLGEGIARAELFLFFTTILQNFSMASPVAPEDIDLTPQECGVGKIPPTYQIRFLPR

Salmonella typhimurium [4] = test: Mutagenicity in Salmonella typhimurium TA1537 in absence of metabolic activation; assay type: toxicity; details: salmonella enterica subsp. enterica serovar typhimurium
Hepatocyte [5] = test: Induction of CYP1A2 mRNA expression in human hepatocytes at 0.01 to 1 uM after 3 days by qRT-PCR analysis; assay type: ADME, cell-based; details: 72 h; in short: as §1
Salmonella typhimurium [6] = test: Mutagenicity in Salmonella typhimurium TA100 in absence of metabolic activation; assay type: toxicity; details: salmonella enterica subsp. enterica serovar typhimurium
[7] = target: T2, 5-hydroxytryptamine receptor 2C (Homo sapiens) (UniProt P28335); test: Displacement of [3H]-Mesulergine from recombinant human 5-HT2C receptor expressed in HEK293 cell membranes after 180 mins by microbeta scintillation counting analysis
T2 sequence (whole entry): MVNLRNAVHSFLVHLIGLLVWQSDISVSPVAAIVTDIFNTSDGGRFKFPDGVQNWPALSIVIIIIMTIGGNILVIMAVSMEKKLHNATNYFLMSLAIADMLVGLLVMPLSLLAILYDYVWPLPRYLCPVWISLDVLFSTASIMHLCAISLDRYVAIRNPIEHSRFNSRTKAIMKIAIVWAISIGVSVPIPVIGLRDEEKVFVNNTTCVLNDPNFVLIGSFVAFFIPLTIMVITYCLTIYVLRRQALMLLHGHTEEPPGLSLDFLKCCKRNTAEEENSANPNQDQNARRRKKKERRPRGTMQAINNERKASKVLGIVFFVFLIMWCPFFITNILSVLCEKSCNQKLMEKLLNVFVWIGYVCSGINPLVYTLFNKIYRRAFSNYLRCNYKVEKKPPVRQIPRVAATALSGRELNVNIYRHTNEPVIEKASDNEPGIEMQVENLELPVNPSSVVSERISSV

[8] = Apparent permeability of the compound in human Caco2 cells at 10 uM measured up to 120 mins by LC-MS/MS analysis; assay type: ADME, cell-based; details: Caco-2
In short: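 Permeability in Caco-2 intestinal epithelial monolayers, measured apical-to-basolateral and basolateral-to-apical; efflux ratio taken as Papp(B-A)/Papp(A-B).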

[9] = Protein binding in rat plasma at 1 uM after 6 hrs by LC-MS/MS based rapid equilibrium dialysis method; assay type: ADME, cell-free; details: read-out: PPB
In short: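 Plasma protein binding in rat, dog and human plasma determined by equilibrium dialysis.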

[10] = target: Alpha-2A adrenergic receptor (Homo sapiens, UniProt P08913); test: Displacement of [3H] MK-912 from human adrenergic alpha 2A receptor expressed in HT29 cells after 60 mins; assay type: cell-based
Alpha-2A adrenergic receptor, sequence (P08913 whole entry): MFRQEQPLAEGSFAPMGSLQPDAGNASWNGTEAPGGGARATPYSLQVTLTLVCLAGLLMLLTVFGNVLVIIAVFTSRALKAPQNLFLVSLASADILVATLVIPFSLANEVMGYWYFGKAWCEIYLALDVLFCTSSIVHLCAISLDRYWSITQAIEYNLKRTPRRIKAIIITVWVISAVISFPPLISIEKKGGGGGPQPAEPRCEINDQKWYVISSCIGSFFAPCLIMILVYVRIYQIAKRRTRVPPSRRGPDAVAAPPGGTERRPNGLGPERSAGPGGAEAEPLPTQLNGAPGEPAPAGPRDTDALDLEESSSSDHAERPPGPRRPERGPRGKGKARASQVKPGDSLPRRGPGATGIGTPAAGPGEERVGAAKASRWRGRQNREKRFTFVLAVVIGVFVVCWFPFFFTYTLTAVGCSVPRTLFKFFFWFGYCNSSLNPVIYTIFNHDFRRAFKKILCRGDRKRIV

[11] = target: Alpha-2C adrenergic receptor (Homo sapiens) (UniProt P18825); test: Inhibition of recombinant human adrenergic alpha 2C receptor expressed in CHOK1 cells at 1 uM; assay type: cell-based
Alpha-2C adrenergic receptor (Homo sapiens), sequence (P18825 whole entry): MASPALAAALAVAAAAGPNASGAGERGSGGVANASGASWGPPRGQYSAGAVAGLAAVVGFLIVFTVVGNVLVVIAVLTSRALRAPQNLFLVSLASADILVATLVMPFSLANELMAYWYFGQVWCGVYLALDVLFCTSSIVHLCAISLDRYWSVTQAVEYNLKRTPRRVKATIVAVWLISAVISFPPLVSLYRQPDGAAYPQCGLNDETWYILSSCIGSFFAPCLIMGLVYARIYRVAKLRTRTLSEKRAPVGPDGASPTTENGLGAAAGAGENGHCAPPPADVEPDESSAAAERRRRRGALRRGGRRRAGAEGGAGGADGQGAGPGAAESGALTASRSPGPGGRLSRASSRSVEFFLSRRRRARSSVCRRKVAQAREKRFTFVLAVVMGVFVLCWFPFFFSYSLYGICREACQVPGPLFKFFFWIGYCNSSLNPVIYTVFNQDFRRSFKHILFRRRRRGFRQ

[12] = target: T3, 5-hydroxytryptamine receptor 1A (Homo sapiens) (UniProt P08908); test: Displacement of [3H]-8-OH-DPAT from recombinant human 5-HT1A receptor expressed in HEK293 EBNA cell membranes after 120 mins by microbeta scintillation counting analysis
T3 sequence (whole entry): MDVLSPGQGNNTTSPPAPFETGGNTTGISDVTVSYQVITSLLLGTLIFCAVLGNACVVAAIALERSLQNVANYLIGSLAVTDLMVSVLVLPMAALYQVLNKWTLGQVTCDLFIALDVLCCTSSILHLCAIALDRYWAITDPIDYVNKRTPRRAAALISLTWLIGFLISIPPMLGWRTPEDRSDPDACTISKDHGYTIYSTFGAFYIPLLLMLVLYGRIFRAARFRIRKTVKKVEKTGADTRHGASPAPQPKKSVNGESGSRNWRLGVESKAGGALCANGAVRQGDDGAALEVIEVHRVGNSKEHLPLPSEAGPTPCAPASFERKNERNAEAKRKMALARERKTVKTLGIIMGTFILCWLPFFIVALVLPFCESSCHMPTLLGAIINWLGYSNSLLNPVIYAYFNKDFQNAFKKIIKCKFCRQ

Salmonella typhimurium [13] = test: Mutagenicity in Salmonella typhimurium TA1537 in presence of metabolic activation; assay type: toxicity; details: salmonella enterica subsp. enterica serovar typhimurium
Homo sapiens = test: Toxicity in healthy elderly male human subjects administered as multiple ascending dose for 14 days; details: 336 h
[14] = target: Alpha-2A adrenergic receptor (Homo sapiens) (UniProt P08913); details: 1 uM
Alpha-2A adrenergic receptor (Homo sapiens), sequence (P08913 whole entry): as the sequence (P08913 whole entry) above

Salmonella typhimurium [15] = test: Mutagenicity in Salmonella typhimurium TA98 in presence of metabolic activation; assay type: toxicity; details: salmonella enterica subsp. enterica serovar typhimurium
Cytochrome P450 3A4 [16] = target: T4, Cytochrome P450 3A4 (Homo sapiens, UniProt P08684); test: Inhibition of CYP3A4 in human liver microsomes using testosterone as substrate in presence of NADPH by LC-MS/MS analysis; assay type: ADME
T4 sequence (P08684 whole entry): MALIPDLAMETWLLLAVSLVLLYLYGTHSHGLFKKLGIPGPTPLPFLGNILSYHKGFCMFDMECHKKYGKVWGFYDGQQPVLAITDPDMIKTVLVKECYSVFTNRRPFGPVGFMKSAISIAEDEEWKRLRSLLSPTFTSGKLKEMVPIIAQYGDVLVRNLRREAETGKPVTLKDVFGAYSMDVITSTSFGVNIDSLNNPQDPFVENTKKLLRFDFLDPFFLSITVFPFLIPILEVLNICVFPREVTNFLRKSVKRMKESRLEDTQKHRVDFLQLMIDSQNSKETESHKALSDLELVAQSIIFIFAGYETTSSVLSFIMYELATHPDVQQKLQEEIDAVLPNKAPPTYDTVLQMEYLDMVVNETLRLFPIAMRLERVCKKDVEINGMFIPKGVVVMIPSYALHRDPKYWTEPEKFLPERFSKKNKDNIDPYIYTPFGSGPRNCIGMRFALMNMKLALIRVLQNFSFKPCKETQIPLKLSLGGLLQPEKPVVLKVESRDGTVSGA
In short: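 CYP3A4 inhibition in human liver microsomes using testosterone hydroxylation as the probe reaction; IC50 determined.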

Cytochrome P450 1A2 [17] = target: T1, Cytochrome P450 1A2; test: Induction of CYP1A2 activity in human hepatocytes at 0.01 to 1 uM preincubated for 3 days followed by substrate addition measured after 30 mins; assay type: ADME, cell-based; details: 0.5 h; in short: as §1
[18] = target: 5-hydroxytryptamine receptor 4 (Homo sapiens) (UniProt Q13639); test: Displacement of [3H]-GR113808 from recombinant human 5-HT4B receptor expressed in Chem1 cell membranes after 120 mins by microbeta scintillation counting analysis
5-hydroxytryptamine receptor 4 (Homo sapiens), sequence (Q13639 whole entry): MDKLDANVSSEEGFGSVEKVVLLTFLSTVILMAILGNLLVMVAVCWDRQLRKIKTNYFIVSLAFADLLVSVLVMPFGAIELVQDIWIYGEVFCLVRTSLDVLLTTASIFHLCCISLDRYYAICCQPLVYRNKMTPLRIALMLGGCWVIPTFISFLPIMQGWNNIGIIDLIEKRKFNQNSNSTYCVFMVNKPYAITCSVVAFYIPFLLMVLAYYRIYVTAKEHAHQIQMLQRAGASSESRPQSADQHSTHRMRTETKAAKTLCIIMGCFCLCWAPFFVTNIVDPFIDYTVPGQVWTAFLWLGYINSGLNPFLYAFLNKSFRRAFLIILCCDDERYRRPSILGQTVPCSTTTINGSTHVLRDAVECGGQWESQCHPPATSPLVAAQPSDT

Salmonella typhimurium [19] = test: Mutagenicity in Salmonella typhimurium TA100 in presence of metabolic activation; assay type: toxicity; details: salmonella enterica subsp. enterica serovar typhimurium
Cytochrome P450 3A4 [20] = target: T4, Cytochrome P450 3A4

- Vd [2]: 4.41 L/kg
- IC50 (Cytochrome P450 1A2 [3]): > 10 µM
- Activity (Cytochrome P450 2B6): Not Active
- Activity [7]: inactive
- Papp at 2 h, 10 µM [8]: 19.6 ×10⁻⁶ cm/s
- fraction unbound at 6 h, 1 µM [9]: 0.01
- Ki [10]: 2570 nM
- inhibition [11]: > 50%
- Activity [12]: inactive
- inhibition [14]: > 50%
- IC50 (Cytochrome P450 3A4 [16]): 2640 nM
- Activity (Cytochrome P450 1A2 [17]): Not Active
- Activity [18]: inactive
- IC50 (Cytochrome P450 3A4 [20]): 1500 nM
Structure (SMILES): COc1ccc2c(c1)c(CN1CCN(C)CC1)cn2S(=O)(=O)c1ccccc1Br.CS(=O)(=O)O.O
- Activity (Hepatocyte [1]): Non-Toxic
- Activity (Rattus norvegicus): 1383%
- Activity (Salmonella typhimurium [4]): Non-Toxic
- Activity (Hepatocyte [5]): Non-Toxic
- Activity (Salmonella typhimurium [6]): Non-Toxic
- Activity (Salmonella typhimurium [13]): Non-Toxic
- Activity (Homo sapiens): Non-Toxic
- Activity (Salmonella typhimurium [15]): Non-Toxic
- Activity (Salmonella typhimurium [19]): Non-Toxic

Source: ChEMBL document CHEMBL4007422 (J Med Chem, 2017)
